The text below walks through data of article PMC3960632 (British Journal of Cancer, 2014).

Data set [1] in a line: Stability of the DMSO solution. In kind it is physicochemical. The conditions noted are these: solution in DMSO.
Data set [2] addresses T1, recombinant AKR1C3 (Homo sapiens, UniProt P42330).
T1 sequence (P42330 1-323): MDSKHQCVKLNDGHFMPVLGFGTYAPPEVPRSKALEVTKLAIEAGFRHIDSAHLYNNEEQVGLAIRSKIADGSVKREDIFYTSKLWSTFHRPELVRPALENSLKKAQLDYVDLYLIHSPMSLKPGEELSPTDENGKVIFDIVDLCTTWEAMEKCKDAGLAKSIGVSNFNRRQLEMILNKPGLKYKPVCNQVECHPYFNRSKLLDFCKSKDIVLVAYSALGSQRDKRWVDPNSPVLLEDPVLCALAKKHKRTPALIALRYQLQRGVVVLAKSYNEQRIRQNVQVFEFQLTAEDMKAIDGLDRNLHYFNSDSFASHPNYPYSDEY
The data set can be described thus: AKR1C-diaphorase. Type of data set: biochemical. To be noted: freshly prepared solution.

The test system of data set [3] is HL-60 cells. The data set can be described thus: HL-60 differentiation. In kind it is cell-based. To be noted: 5 μM MPA, 50 μM 4-MDDT. The procedure, abridged:
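HL-60 cells grown in RPMI-1640 with 10% heat-inactivated FBS at 37 °C, 5% CO2. Treated 7 days and re-fed and re-treated every 2 days, with solvent controls. At day 7, PE-CD11b staining read by flow cytometry, mean of ≥3 experiments ± s.e.m. Cytospins from 75–100 μl of culture were air-dried, methanol-fixed and Jenner–Giemsa stained for morphology.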

Data set [4] has as its system primary CLL cells. The data set can be described thus: Primary CLL cell apoptosis. Type of data set: cell-based, human. To be noted: 24 h; 0.5 mM BEZ, 5 μM MPA, 5.1 μM 4-MDDT; n=4 samples. In outline: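 Patient blood mononuclear cells isolated on Ficoll, with consent and ethical approval. Co-cultured 10:1 on non-CD40L-expressing L-cell fibroblast stroma in 96-well plates. Treated in triplicate for 24 h against solvent control. Viability read by annexin V/propidium iodide staining and flow cytometry; n=4 patient samples ± s.e.m.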

Data set [5] relates to HL-60, K562 and KG1a AML cell lines. The data set can be described thus: Cumulative cell counts / viability of AML cell lines. In kind it is cell-based. To be noted: 7 days, 5 μM MPA, 50 μM 4-MDDT. In outline:
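HL60, K562 and KG1a cells kept in RPMI-1640 with L-glutamine, 10% heat-inactivated FBS and penicillin/streptomycin at 37 °C, 5% CO2, passaged every 2 days at 0.25–1.5 × 10^6 cells/ml. Treated 7 days at 1 × 10^4 cells/well or 0.25 × 10^6 cells/ml in flasks, with DMSO/ethanol solvent controls. Cumulative viable counts by manual counting or flow cytometry with viable gates and counting beads. Mean of ≥3 experiments ± s.e.m.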

Data set [6] deals with recombinant AKR1C1-4. To be noted: ref Hebert et al, 2013; cited from earlier work.

For `CN(C)[C@@H]1C(O)=C(C(N)=O)C(=O)[C@@]2(O)C(O)=C3C(=O)c4c(O)cccc4[C@@](C)(O)[C@H]3C[C@@H]12` [tetracycline], the chemical stability entry in data set [1] is given as “rapid conversion of the dissolved tetracycline to an unknown breakdown product”. Also, the AKR1C3-inhibitory activity result in data set [2] is reported as “no AKR1C3-inhibitory activity”.

For the molecule `CC(=O)O[C@]1(C(C)=O)CC[C@H]2[C@@H]3C[C@H](C)C4=CC(=O)CC[C@]4(C)[C@H]3CC[C@@]21C` [MPA, medroxyprogesterone acetate], the “HL-60 cell differentiation in response to ATRA” value in data set [3] (day 7, with 10 nM ATRA) is listed as “promoted the differentiation of HL-60 cells”. Moreover, the “HL-60 cell differentiation (CD11b, phenotypic changes) combined with BEZ” value in data set [3] (day 7, with 0.5 mM BEZ) is given as “strongly promoted HL-60 cell differentiation”. Further, the “apoptosis of CLL cells, single agent” value in data set [4] is given as “neither BEZ nor MPA as single agents markedly increased apoptosis”. In addition, the “AML cell killing when combined with BEZ” value in data set [5] (with 0.5 mM BEZ, NCI compounds at 10 times the IC50, 10 μM A1/A6/A9) was “greatly enhanced AML cell killing”. Moreover, the “anti-proliferative effect, agent alone” value in data set [5] (NCI compounds at 10 times the IC50) is on record as “moderate but statistically anti-proliferative effect”.

With `CC(C)(Oc1ccc(CCNC(=O)c2ccc(Cl)cc2)cc1)C(=O)O` [BEZ, bezafibrate], in data set [4], the “apoptosis of CLL cells, single agent” value is “neither BEZ nor MPA as single agents markedly increased apoptosis”.

Take `O=C(O)c1cccc(S(=O)(=O)N2CCc3ccccc3C2)c1` [A1, 3-(3,4-dihydro-1H-isoquinoline-2-sulphonyl)-benzoic acid]: the “AKR1C3 selectivity in the CRT screen” value in data set [6] is “AKR1C3-selective inhibitors”.

Consider `O=C(N1CCOCC1)N1CCN(c2ccc(Cl)cc2)CC1` [A9, [4-(4-chloro-phenyl)-piperazin-1-yl]-morpholin-4-yl-methanone], for which, in data set [6], the “AKR1C3 selectivity in the CRT screen” value was “AKR1C3-selective inhibitors”.
